# ChEMBL document CHEMBL4765342, “Substituted benzothiophene and benzofuran derivatives as a novel class of bone morphogenetic Protein-2 upregulators: Synthesis, anti-osteoporosis efficacies in ovariectomized rats and a zebrafish model, and ADME properties” (Eur J Med Chem, 2020)
# How the values were obtained:
# [1] = Half life in Sprague-Dawley rat at 10 mg/kg, po by LC-MS/MS analysis; format: ADME, organism-based; details: in vivo
# Procedure, shortened: (§1)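 SD rats dosed iv or intragastrically. Plasma (50 µL) was mixed with diclofenac internal standard (50 ng/mL, 300 µL), vortexed, centrifuged at 4 °C, and the supernatant analysed by LC/MS/MS against spiked standard and QC curves. Noncompartmental parameters calculated; mean ± SD, n = 3 (bioavailability excepted).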
# [2] = Toxicity in BALB/c mouse assessed as necrosis in renal tubular epithelial cells at 50 to 100 mg/kg, ig administered for 14 days; format: organism-based; details: in vivo, po, 336 h, dose 50-100 mg/kg, time 14 day
# Procedure, shortened: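 BALB/c mice, 10 per group: untreated blank group plus low (50 mg/kg) and high (100 mg/kg) dose groups, intragastric once daily for 14 days. Hair, behaviour and neurological signs monitored throughout. At day 14 mice were weighed and dissected. Kidney and liver tissue was fixed in 3 mm pieces, dehydrated through graded alcohol, cleared in xylene, embedded in paraffin, sectioned and examined histopathologically.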
# [3] = Toxicity in BALB/c mouse assessed as fremitus at 50 to 100 mg/kg, ig administered for 14 days; format: organism-based; details: in vivo, po, 336 h, dose 50-100 mg/kg, time 14 day
# Procedure, shortened: (§2)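 BALB/c mice, 10 per group, gavaged daily for 14 days at 50 or 100 mg/kg; blank control group included. Hair, behaviour and neurological signs (fremitus, convulsion, spasm, gait disturbance) were observed. At day 14, mice were weighed and given routine blood tests and serum biochemistry (ALT, AST, urea, creatinine; n = 10). Liver and kidney were examined on paraffin-embedded histology sections.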
# [4] = Renal toxicity in BALB/c mouse assessed as effect on serum creatinine level at 50 to 100 mg/kg, ig administered for 14 days; format: organism-based; details: in vivo, po, 336 h, dose 50-100 mg/kg, time 14 day; procedure, shortened: as §2
# [5] = Toxicity in BALB/c mouse assessed as effect on liver megakaryocyte at 50 to 100 mg/kg, ig administered for 14 days; format: organism-based; details: in vivo, po, 336 h, dose 50-100 mg/kg, time 14 day; procedure, shortened: as §2
# [6] = Toxicity in BALB/c mouse assessed as hepatocyte nucleus mitosis at 50 to 100 mg/kg, ig administered for 14 days; format: organism-based; details: in vivo, po, 336 h, dose 50-100 mg/kg, time 14 day; procedure, shortened: as §2
# [7] = Toxicity in Kunming mouse assessed as organism death administered orally for 3 days and observed for 17 days starting from drug administration; details: in vivo, po, 408 h, time 17 day
# [8] = Permeability across apical to basolateral side in human Caco-2 cells assessed as […] yellow leakage at 10 uM incubated for 2 hrs LC-MS/MS analysis; format: ADME, cell-based; details: caco-2, 2 h
# Procedure, shortened: (§3)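 Caco-2 monolayers, apical to basolateral direction. Plates preincubated 30 min at 37 °C, then exposed to 10 µM compound for 2 h at 37 °C without shaking. Donor and receiver samples were quenched, centrifuged and measured by LC/MS/MS, in duplicate. Papp calculated from receiver concentration, area and time. Monolayer integrity checked by TEER and by Lucifer yellow leakage (30 min, 37 °C, ex 485/em 530 nm).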
# [9] = in vitro; details: human, liver microsomes
# [10] = target: Cytochrome P450 2D6 (Homo sapiens, UniProt P10635); assay: Inhibition of CYP2D6 in human liver microsomes using dextromethorphan as substrate incubated for 5 mins followed by NADPH addition and measured after 20 mins by LC-MS/MS analysis
# [11] = Hepatotoxicity in BALB/c mouse assessed as effect on serum ALT level at 50 to 100 mg/kg, ig administered for 14 days; format: toxicity, organism-based; details: in vivo, po, 336 h, dose 50-100 mg/kg, time 14 day; procedure, shortened: as §2
# [12] = Apparent permeability across apical to basolateral side in human Caco-2 cells at 10 uM incubated for 2 hrs LC-MS/MS analysis; format: ADME, cell-based; details: Caco-2; procedure, shortened: as §3
# [13] = Toxicity in BALB/c mouse assessed as effect on behavioral change at 50 to 100 mg/kg, ig administered for 14 days; format: organism-based; details: in vivo, po, 336 h, dose 50-100 mg/kg, time 14 day; procedure, shortened: as §2
# [14] = target: Cytochrome P450 2C9 (Homo sapiens, UniProt P11712); assay: Inhibition of CYP2C9 in human liver microsomes using diclofenac as substrate incubated for 5 mins followed by NADPH addition and measured after 20 mins by LC-MS/MS analysis; format: ADME
# [15] = Permeability across apical to basolateral side in human Caco-2 cells assessed as transepithelial electrical resistance at 10 uM incubated for 2 hrs LC-MS/MS analysis; format: ADME, cell-based; details: caco-2, 2 h; procedure, shortened: as §3
# [16] = Hepatotoxicity in BALB/c mouse assessed as effect on serum AST level at 50 to 100 mg/kg, ig administered for 14 days; format: toxicity, organism-based; details: in vivo, po, 336 h, dose 50-100 mg/kg, time 14 day; procedure, shortened: as §2
# [17] = Toxicity in BALB/c mouse assessed as hepatocyte necrotic foci at 50 to 100 mg/kg, ig administered for 14 days; format: organism-based; details: in vivo, po, 336 h, dose 50-100 mg/kg, time 14 day; procedure, shortened: as §2
# [18] = Toxicity in BALB/c mouse assessed as gait disturbance at 50 to 100 mg/kg, ig administered for 14 days; format: organism-based; details: in vivo, po, 336 h, dose 50-100 mg/kg, time 14 day; procedure, shortened: as §2
# [19] = in vitro; details: human, liver microsomes; remark: listed apart in the source
# [20] = Cmax in Sprague-Dawley rat at 10 mg/kg, po by LC-MS/MS analysis; format: ADME, organism-based; set-up: route oral, dose 10 mg/kg; details: in vivo; procedure, shortened: as §1
# [21] = target: Cytochrome P450 2C19 (Homo sapiens, UniProt P33261); assay: Inhibition of CYP2C19 in human liver microsomes using omeprazole as substrate incubated for 5 mins followed by NADPH addition and measured after 20 mins by LC-MS/MS analysis; format: ADME
# Procedure, shortened: (§4)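 Human liver microsomes at 0.2 mg/mL mixed with probe substrates, preincubated 5 min at 37 °C. Reaction started with NADPH and run 20 min at 37 °C in a shaking bath. Quenched, held at -20 °C for 1 h, centrifuged, and the supernatant analysed by LC/MS/MS. Assay validated with specific inhibitors for each isoform.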
# [22] = target: T1, Cytochrome P450 1A2 (Homo sapiens, UniProt P05177); assay: Inhibition of CYP1A2 in human liver microsomes using phenacetin as substrate incubated for 5 mins followed by NADPH addition and measured after 20 mins by LC-MS/MS analysis; format: ADME; procedure, shortened: as §4
# T1 sequence (P05177 whole entry): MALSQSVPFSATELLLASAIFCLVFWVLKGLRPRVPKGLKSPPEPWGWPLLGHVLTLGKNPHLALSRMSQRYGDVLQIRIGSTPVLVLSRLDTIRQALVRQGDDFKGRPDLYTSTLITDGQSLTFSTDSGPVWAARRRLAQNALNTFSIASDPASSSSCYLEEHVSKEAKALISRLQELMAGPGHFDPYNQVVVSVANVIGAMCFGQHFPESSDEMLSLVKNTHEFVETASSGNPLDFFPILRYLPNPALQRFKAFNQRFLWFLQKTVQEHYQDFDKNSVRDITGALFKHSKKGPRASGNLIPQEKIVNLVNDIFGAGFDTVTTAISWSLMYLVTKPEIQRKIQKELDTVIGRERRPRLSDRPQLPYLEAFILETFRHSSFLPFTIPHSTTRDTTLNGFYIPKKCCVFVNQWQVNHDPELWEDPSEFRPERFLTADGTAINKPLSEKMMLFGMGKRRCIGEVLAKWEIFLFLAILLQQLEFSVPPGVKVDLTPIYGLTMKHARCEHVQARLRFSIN
# Cytochrome P450 2C19, sequence (P33261 whole entry, canonical isoform): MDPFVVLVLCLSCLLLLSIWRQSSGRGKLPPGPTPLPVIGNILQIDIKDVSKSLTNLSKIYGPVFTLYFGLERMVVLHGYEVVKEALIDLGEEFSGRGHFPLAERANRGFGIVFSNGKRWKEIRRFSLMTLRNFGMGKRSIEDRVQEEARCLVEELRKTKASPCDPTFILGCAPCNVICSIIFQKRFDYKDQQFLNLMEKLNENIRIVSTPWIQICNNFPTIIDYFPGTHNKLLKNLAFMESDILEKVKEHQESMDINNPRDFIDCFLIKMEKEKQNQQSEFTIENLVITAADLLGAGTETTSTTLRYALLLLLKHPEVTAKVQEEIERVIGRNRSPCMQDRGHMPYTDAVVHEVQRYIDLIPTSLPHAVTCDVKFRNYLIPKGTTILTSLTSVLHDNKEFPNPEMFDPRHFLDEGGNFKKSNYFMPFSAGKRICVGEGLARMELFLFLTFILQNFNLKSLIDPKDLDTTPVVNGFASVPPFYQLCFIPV
# Cytochrome P450 2D6, sequence (P10635 whole entry): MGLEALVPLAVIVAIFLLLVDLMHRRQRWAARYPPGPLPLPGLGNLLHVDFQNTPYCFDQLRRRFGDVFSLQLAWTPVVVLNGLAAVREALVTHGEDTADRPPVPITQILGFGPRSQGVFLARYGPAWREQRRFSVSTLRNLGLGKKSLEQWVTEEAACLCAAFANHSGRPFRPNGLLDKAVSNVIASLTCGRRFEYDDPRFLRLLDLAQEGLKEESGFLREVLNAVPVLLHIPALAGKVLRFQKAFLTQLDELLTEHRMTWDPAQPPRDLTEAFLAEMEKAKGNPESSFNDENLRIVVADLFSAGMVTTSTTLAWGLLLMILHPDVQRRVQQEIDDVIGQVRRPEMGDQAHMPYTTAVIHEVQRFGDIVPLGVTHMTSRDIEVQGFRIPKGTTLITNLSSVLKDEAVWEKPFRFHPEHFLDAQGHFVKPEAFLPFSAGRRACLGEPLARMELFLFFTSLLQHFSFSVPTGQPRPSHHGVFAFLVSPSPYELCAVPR
# Cytochrome P450 2C9, sequence (P11712 whole entry): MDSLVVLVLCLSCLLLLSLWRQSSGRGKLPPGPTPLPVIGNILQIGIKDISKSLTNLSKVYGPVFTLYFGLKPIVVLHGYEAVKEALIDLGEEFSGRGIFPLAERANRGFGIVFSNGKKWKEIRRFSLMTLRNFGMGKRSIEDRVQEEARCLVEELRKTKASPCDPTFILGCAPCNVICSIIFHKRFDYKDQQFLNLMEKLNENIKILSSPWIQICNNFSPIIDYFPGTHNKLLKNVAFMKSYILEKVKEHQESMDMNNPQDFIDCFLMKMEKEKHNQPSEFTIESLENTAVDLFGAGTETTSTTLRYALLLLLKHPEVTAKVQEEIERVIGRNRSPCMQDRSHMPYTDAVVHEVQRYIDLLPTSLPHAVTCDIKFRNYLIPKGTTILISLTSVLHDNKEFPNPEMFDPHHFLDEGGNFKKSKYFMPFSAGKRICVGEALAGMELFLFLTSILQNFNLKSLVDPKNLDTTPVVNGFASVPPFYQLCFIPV
compound,measurement,setting,value
COc1ccc2cc(C(=O)NCCN(C)C)oc2c1.CS(=O)(=O)O,half-life,[1],4.53 h
same,Activity,[2],Toxic
same,Activity,[3],Non-Toxic
same,Activity,[4],Non-Toxic
same,Activity,[5],Toxic
same,Activity,[6],Toxic
same,LD50,[7],> 500 mg/kg/day
same,Activity,[8],0.158%
same,"half-life at 0.5 h, 100 µM",[9],1.72 h
same,IC50,[10],7.84 µM
same,Activity,[11],Non-Toxic
same,"Papp A→B at 2 h, 10 µM",[12],9.34 ×10⁻⁶ cm/s
same,Activity,[13],Non-Toxic
same,IC50,[14],> 10 µM
same,Activity,[15],341 Ω·cm²
same,Activity,[16],Non-Toxic
same,Activity,[17],Toxic
same,Activity,[18],Non-Toxic
same,"microsomal CLint at 0.5 h, 100 µM",[19],6.73 µL/min/mg
same,Cmax,[20],54.2 ng/mL
same,IC50,[21],> 10 µM
same,IC50,[22],> 10 µM
